Compound activity from PubChem BioAssay.
The list is not random: actives were taken first. Their share in the collection is about 3.1%.
SENP8 block-1: inhibitors of human SENP8 protease. purified SENP8, Z-RLRGG-aminoluciferin cleavage, luminescence. inhibition, % at 10 µM. 1.2% of 330,000 active. AID 2540; in the data active = inhibition above about 50%
Target sequence (Q96LD8 whole entry, looked up): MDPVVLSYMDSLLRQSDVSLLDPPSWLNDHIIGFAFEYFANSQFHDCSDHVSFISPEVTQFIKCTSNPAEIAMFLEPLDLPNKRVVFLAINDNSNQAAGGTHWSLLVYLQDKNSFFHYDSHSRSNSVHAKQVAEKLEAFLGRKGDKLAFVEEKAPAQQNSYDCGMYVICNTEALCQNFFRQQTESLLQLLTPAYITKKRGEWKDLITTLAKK
Apaf-1 inh: inhibitors of human Apaf-1 apoptosome; 0.71% of 330,000 active; inhibition, % at 20 µM; AID 489030; reconstituted apoptosome caspase-3 activity, DEVD-Rh110 fluorescence; O14727; active = inhibition of at least 40% at 20 µM;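 also: plate controls were DMSO wells for no effect and DEVD-CHO caspase inhibitor wells for full effect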
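Assay system – apoptosome proteins · Medium – Hepes buffer, pH 7.5 · Also added – cytochrome c with DEVD-Rh110 · Timing – 30 min compound preincubation, 50 min activation, room temperature · Detection – Rh110 fluorescence, excitation 480 nm, emission 540 nm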
SENP8 block-2: blocks human SENP8 cleavage of Nedd8 substrate; Q96LD8; recombinant SENP8, Nedd8 substrate fluorescence; 0.64% of 360,000 active; inhibition, % at 20 µM; in the data active = inhibition mostly above about 40%, no sharp cut-off; inactive = mostly below about 27%
SENP7 inh: SENP7 protease inhibition; recombinant SENP7, Z-RLRGG-aminoluciferin luminescence, 40 min; 1.5% of 330,000 active; AID 434973; inhibition, % at 5 µM;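 active = inhibition above about 50% at the single test dose, limit read from the data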;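 also: plate controls were DMSO with enzyme for no effect and no enzyme buffer wells for full effect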
SENP6 inh: inhibitors of human SENP6 protease. Recombinant SENP6 catalytic domain, aminoluciferin luminescence. inhibition, % at 10 µM. 1.8% of 330,000 active;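 active = inhibition above about 50% at the single tested dose, limit read from the data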;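 also: plate controls were DMSO wells with enzyme for no effect and DMSO wells lacking enzyme for full effect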
UBC13 inh: inhibitors of human UBC13 polyubiquitin chain formation | TR-FRET | inhibition, % at 20 µM | 0.47% of 330,000 active | AID 485273; in the data active = inhibition above about 45%, passing the limit was not always enough
Target sequence (P61088 whole entry, looked up): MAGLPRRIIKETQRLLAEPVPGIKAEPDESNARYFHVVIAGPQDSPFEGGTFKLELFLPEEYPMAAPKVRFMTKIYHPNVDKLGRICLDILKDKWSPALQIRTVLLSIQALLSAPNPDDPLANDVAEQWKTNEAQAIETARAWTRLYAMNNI
SENP8 conf: confirmation of human SENP8 protease inhibitors | shares compounds with SENP7 inh | Recombinant SENP8, Z-RLRGG-aminoluciferin luminescence, 60 min | inhibition, % at 12.5 µM | 40% of 6,200 active | AID 488912;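 active = mean inhibition across replicates above about 50%, limit read from the data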
SENP6 confirm: confirmation of human SENP6 protease inhibitors. shares compounds with SENP7 inh. recombinant SENP6, Z-RLRGG-aminoluciferin luminescence. inhibition, % at 12.5 µM. 58% of 6,200 active. AID 488915
SENP7 confirm: human SENP7 inhibition, confirmed. recombinant SENP7, Z-RLRGG-aminoluciferin luminescence, 40 min. inhibition, % at 12.5 µM. shares compounds with SENP7 inh. 69% of 6,200 active
Casp3 select: selectivity test for SENP inhibitors: human caspase-3 inhibition; shares compounds with SENP7 inh; AID 488918; purified caspase-3, Z-DEVD-aminoluciferin luminescence, 60 min; 60% of 6,200 active; inhibition, % at 12.5 µM;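 active = mean inhibition above about 50%, limit read from the data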;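 also: plate controls were enzyme with DMSO for no effect and wells without caspase-3 for full effect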
Target sequence (P42574 28-227 limits assumed): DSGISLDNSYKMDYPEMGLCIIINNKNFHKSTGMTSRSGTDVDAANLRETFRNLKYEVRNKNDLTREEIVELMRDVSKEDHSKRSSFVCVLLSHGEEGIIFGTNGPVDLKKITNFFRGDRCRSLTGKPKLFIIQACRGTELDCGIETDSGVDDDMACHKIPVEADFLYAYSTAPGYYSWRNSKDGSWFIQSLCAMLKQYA
SENP luc ctr: counter-screen for SENP inhibitors: luminescence interference; shares compounds with SENP7 inh; 39% of 6,200 active; Pre-incubated SENP8/Z-RLRGG-aminoluciferin, luciferase luminescence interference; inhibition, % at 12.5 µM;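 active = mean inhibition above about 50% when retested at one dose, limit read from the data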;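 also: plate controls were DMSO wells with completed reaction for no effect and substrate without enzyme for full effect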
* marks the source's active call; other numbers are inactive results; i = inactive; . = no result shown.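 The calls were made as follows, unless noted: active = mean inhibition above about 50% in the one-dose retest (limit read from the data); inactive = the rest.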

SMILES | SENP8 block-1 | Apaf-1 inh | SENP8 block-2 | SENP7 inh | SENP6 inh | UBC13 inh | SENP8 conf | SENP6 confirm | SENP7 confirm | Casp3 select | SENP luc ctr
Cc1ccc(-n2c(C)cc(C(=O)CSc3nnnn3C)c2C)cc1 | 60* | 16 | 7 | 69* | 29 | 6 | 80* | 78* | 95* | 79* | 76*
COc1cc(Cl)c(NC2=CC(=O)C(=O)c3ccccc32)c(OC)c1 | 75* | 92* | i | 60* | -12 | -284 | 1 | 90* | 74* | 8 | 0
COc1ccc(C=O)c(-c2c(-c3ccccc3OC)sc3ccccc23)c1 | . | . | 6 | . | . | . | . | . | . | . | .
C(/C=C/c1ccccc1)=N/N1CCN(c2ccccc2)CC1 | -12 | -7 | 24 | 61* | 14 | 6 | 12 | 12 | 25 | 39 | 12
O=C(O)c1ccccc1N/N=C/c1cc(Br)cc(Br)c1O | 92* | 8 | 5 | 9 | 102* | -1 | 94* | 98* | 97* | 70* | 40
Cc1ccccc1C(=O)O/N=C(\N)c1ccccc1 | 93* | 2 | 13 | 100* | 95* | 3 | 97* | 98* | 102* | 98* | 96*
Cc1ccc(O)c(CP(=O)(c2ccccc2)c2ccccc2)c1 | 5 | -8 | 11 | -1 | 2 | -5 | . | . | . | . | .
Cc1cc2ncc(-c3ncc(C(F)(F)F)cc3Cl)cn2n1 | 26 | -1 | -15 | 59* | -19 | -11 | 26 | 40 | 77* | 79* | 28
O=C(O)c1ccc(OS(=O)(=O)c2ccc(Cl)s2)c(Cl)c1 | 45 | 1 | 14 | 6 | 56* | -8 | 34 | 33 | 61* | 54* | 60*
COc1ccc(-c2nc(-c3ccccn3)no2)cc1 | 97* | -13 | 10 | 100* | 98* | -2 | 9 | 101* | 104* | 100* | 98*
CN(C)c1ccc(-c2csc(C(O)c3ccc(F)c(F)c3)n2)cc1 (stereo not drawn) | . | . | -18 | . | . | . | . | . | . | . | .
Cc1ccnc(NC(=O)c2ccc(Cl)s2)c1 | 67* | 0 | 6 | 72* | 76* | 6 | 76* | 75* | 93* | 86* | 77*
C[C@@H]1CN([C@@H](C)CO)C(=O)CCCn2nncc2CO[C@H]1CN(C)Cc1ccc2cccnc2c1 | . | . | 17 | . | . | . | . | . | . | . | .
CCOC(=O)C1=CCC(c2ccccc2C(F)(F)F)N(S(=O)(=O)c2ccc(C)cc2)C1 (stereo not drawn) | . | . | 22 | . | . | . | . | . | . | . | .
Cc1cnc(NC(=O)COc2ccc3c(c2)CCC3)s1 | 13 | 14 | 4 | 45 | 52* | 7 | -15 | 4 | 22 | 13 | 2
O=c1oc(C2(O)CCCCC2)cc2ccc(-c3ccc4[nH]ccc4c3)cc12 | 10 | -8 | -360 | 53* | 12 | 12 | -12 | -4 | -5 | 5 | 1
N#Cc1c(NC(=O)c2ccc([N+](=O)[O-])o2)sc2c1CCC2 | 47 | 13 | 35 | 15 | 80* | -78 | 58* | 79* | 79* | 76* | 10
CC(C)OC(=O)CSc1ncnc2c1cnn2-c1ccccc1 | 19 | -7 | -25 | 52* | 33 | 16 | 15 | 18 | 26 | 28 | 7
c1ccc(-c2ccccc2-c2nc(-c3cccnc3)no2)cc1 | -9 | 18 | 13 | -2 | -4 | -6 | . | . | . | . | .
O=C(O)c1c(Cl)cccc1Nc1ccccc1 | . | . | 4 | . | . | . | . | . | . | . | .
CCOC(=O)C1=CCCN(S(=O)(=O)c2ccc(C)cc2)C1 | . | . | 16 | . | . | . | . | . | . | . | .
Nc1ccc2nc(-c3ccccc3)[nH]c2c1 | 34 | 30 | -318 | 46 | 70* | 1 | 61* | 65* | 89* | 90* | 76*
N#Cc1c(N)n[nH]c1Cc1cccc2ccccc12 | 0 | 3 | 6 | 5 | -4 | 6 | . | . | . | . | .
Cc1ccc(C(=O)Nc2ccc3c(c2)OCO3)cc1 | 50 | -6 | 21 | 3 | 69* | -10 | 68* | 68* | 90* | 83* | 20
O=C(/C(N=Nc1cccc(C(F)(F)F)c1)=C(/O)c1cccs1)C(F)(F)F | 15 | 16 | 25 | 26 | 22 | -14 | . | . | . | . | .
SMILES | SENP8 block-1 | Apaf-1 inh | SENP8 block-2 | SENP7 inh | SENP6 inh | UBC13 inh | SENP8 conf | SENP6 confirm | SENP7 confirm | Casp3 select | SENP luc ctr
Cc1cc(CN(Nc2ccccc2)c2ccccc2)cc(C)n1 | . | . | 23 | . | . | . | . | . | . | . | .
Cc1cc2nc(-c3ccccc3)c(Cc3ccsc3)n2c(C)c1Br | . | . | 6 | . | . | . | . | . | . | . | .
COc1cc2ccccc2cc1C(=O)Nc1ccccc1N1CCCC1 | -2 | 30 | -13 | 8 | -6 | -4 | . | . | . | . | .
COc1ccc(/C=N/Nc2nncc3ccccc23)cc1 | 97* | 1 | -2 | 97* | 99* | -3 | 97* | 100* | 104* | 99* | 99*
O=C(Nc1cccnc1)c1cc(-c2cccc(Cl)c2)on1 | 5 | 10 | 5 | 15 | -1 | 3 | . | . | . | . | .
COc1cc(/C=C2/SC(=S)N(C)C2=O)ccc1OC(=O)c1ccco1 | 28 | 27 | 34 | 66* | 5 | -31 | 8 | 7 | 3 | 16 | 28
CCOC(=O)[C@]12CCCC=C1N(CCc1ccc(OC)c(OC)c1)C(=O)[C@H](CC(=O)N1CCCC1)C2 | . | . | 34 | . | . | . | . | . | . | . | .
CSc1ccc(CNC(=O)C2CCC(=O)N(CCc3ccc(Cl)cc3)C2)cc1 (stereo not drawn) | . | . | 1 | . | . | . | . | . | . | . | .
Cc1ccccc1C1N=C2Oc3ccccc3C=C2C(=O)N1 (stereo not drawn) | . | . | -404 | . | . | . | . | . | . | . | .
N/C(=N\OC(=O)c1ccc2c(c1)OCO2)c1ccncc1 | 43 | -30 | 10 | 60* | 68* | 18 | 53* | 48 | 76* | 82* | 60*
c1ccc(-c2cn3c(n2)-c2ccccc2C3)cc1 | 96* | 1 | -42 | 97* | 96* | 8 | 99* | 100* | 103* | 99* | 97*
Cc1ccc(-n2cc(C(=O)c3ccccc3O)cn2)cc1 | 92* | 3 | -12 | 97* | 91* | 9 | 37 | 97* | 101* | 92* | 49
